≈ marks a conversion by molar mass, not a printed value. Calls of active or inactive are those of the source. The rule behind the calls is not given here.
Experiments:
[1] = Inhibition of Hedgehog signaling pathway in mouse C3H10T1/2 cells assessed as reduction in oxysterol-induced Gli1 mRNA expression after 24 hrs by q-PCR analysis; type: cell-based; conditions: C3H 10T1/2, 24 h
[2] = biological target: T1, Vitamin D3 receptor (Mus musculus) (UniProt P48281); experiment: Activation of VDR in mouse C3H10T1/2 cells assessed as change in Cyp24A1 mRNA expression at 5 uM after 24 hrs by q-PCR analysis relative to control; type: cell-based
T1 sequence (whole entry): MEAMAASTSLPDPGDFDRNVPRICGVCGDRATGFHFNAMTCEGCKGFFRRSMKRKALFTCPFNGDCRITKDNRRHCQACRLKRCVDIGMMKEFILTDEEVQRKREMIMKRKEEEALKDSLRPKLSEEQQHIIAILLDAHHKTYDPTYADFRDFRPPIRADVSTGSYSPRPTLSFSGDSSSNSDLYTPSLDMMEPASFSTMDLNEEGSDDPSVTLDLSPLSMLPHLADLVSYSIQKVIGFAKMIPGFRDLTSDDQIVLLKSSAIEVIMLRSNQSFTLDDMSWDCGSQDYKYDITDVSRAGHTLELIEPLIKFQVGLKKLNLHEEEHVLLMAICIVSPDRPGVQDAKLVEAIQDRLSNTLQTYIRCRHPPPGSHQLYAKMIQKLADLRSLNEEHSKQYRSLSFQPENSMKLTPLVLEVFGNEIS

[3] = Inhibition of Hedgehog signaling pathway in mouse ASZ001 cells assessed as reduction in […] Gli1 mRNA expression after 48 hrs by q-PCR analysis; type: cell-based; conditions: ASZ001, 48 h
[4] = biological target: T1, Vitamin D3 receptor (Mus musculus); experiment: Activation of VDR in mouse ASZ001 cells assessed as change in Cyp24A1 mRNA expression at 5 uM after 48 hrs by q-PCR analysis relative to control; type: cell-based
Vitamin D3 receptor = biological target: T2, Vitamin D3 receptor (Mus musculus, UniProt P48281); experiment: Activation of VDR in mouse ASZ001 cells assessed as change in Cyp24A1 mRNA expression after 48 hrs by q-PCR analysis; type: cell-based
T2 sequence (P48281 whole entry): T1 sequence (whole entry)
How it was run: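 In ASZ001 cells, full dose-response Cyp24A1 mRNA measurement by qPCR was done relative to DMSO control (1.0). EC50 values are mean ± SEM of at least two separate experiments performed in triplicate.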

[5] = Half life in human liver microsomes at 1 uM by LC-MS/MS analysis
[6] = Clearance in human liver microsomes assessed per mg protein at 1 uM by LC-MS/MS analysis
[7] = Kinetic solubility of the compound in pH 4 phosphate buffered saline; type: physicochemical; conditions: read-out: Kinetic_solubility
How it was run: (§1)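 Kinetic solubility was run in PBS at pH 4.0 and at pH 7.4 under a standard contract protocol. Compound concentration was measured by LC-MS/MS.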

[8] = Kinetic solubility of the compound in pH 7.4 phosphate buffered saline; type: physicochemical; conditions: read-out: Kinetic_solubility; how it was run: as §1
Mus musculus [9] = species on record: Mus musculus; experiment: Inhibition of Hedgehog signaling pathway in mouse C3H10T1/2 cells assessed as residual oxysterol-induced Gli1 mRNA expression at 5 uM after 24 hrs by q-PCR analysis relative to oxysterol alone
Medulloblastoma cell = experiment: Antiproliferative activity against medulloblastoma cells derived from conditional patched knockout mouse after 48 hrs by [3H]-thymidine incorporation assay; type: functional
How it was run: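 Primary tumour cells from Math1-Cre;Ptc fl/fl medulloblastoma were isolated and cultured in vitro, then incubated with analogue for 48 h in a proliferation assay. GI50 is mean ± SEM of at least two separate experiments performed in triplicate.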

[10] = biological target: T1, Vitamin D3 receptor (Mus musculus); experiment: Activation of VDR in mouse ASZ001 cells assessed as change in Cyp24A1 mRNA expression at 2.5 uM after 48 hrs by q-PCR analysis relative to control; type: cell-based
Mus musculus [11] = species on record: Mus musculus; experiment: Inhibition of Hedgehog signaling pathway in VDR-deficient mouse C3H10T1/2 cells assessed as reduction in oxysterol-induced Gli1 mRNA expression at 5 uM after 24 hrs by q-PCR analysis
Mus musculus [12] = species on record: Mus musculus; experiment: Inhibition of Hedgehog signaling pathway in Sufu-deficient mouse C3H10T1/2 cells assessed as reduction in oxysterol-induced Gli1 mRNA expression at 5 uM after 24 hrs by q-PCR analysis
Mus musculus [13] = species on record: Mus musculus; experiment: Inhibition of Hedgehog signaling pathway in VDR-deficient mouse C3H10T1/2 cells assessed as change in CYP24A1 mRNA expression at 5 uM after 24 hrs by q-PCR analysis; set-up: scale not given: the % may be the effect or the level left
Mus musculus [14] = species on record: Mus musculus; experiment: Inhibition of Hedgehog signaling pathway in Sufu-deficient mouse C3H10T1/2 cells assessed as change in CYP24A1 mRNA expression at 5 uM after 24 hrs by q-PCR analysis; set-up: scale not given: the % may be the effect or the level left
[15] = Inhibition of Hedgehog signaling pathway in Sufu-deficient mouse C3H10T1/2 cells assessed as reduction in oxysterol-induced Gli1 mRNA expression after 24 hrs by q-PCR analysis; conditions: C3H 10T1/2, 24 h
[16] = Inhibition of Hedgehog signaling pathway in VDR-deficient mouse C3H10T1/2 cells assessed as reduction in oxysterol-induced Gli1 mRNA expression after 24 hrs by q-PCR analysis; conditions: C3H 10T1/2, 24 h

Compound	IC50 [1]	Activity [2]	IC50 [3]	Activity [4]	EC50 (Vitamin D3 receptor)	CLH [6]	solubility kinetic [7]	solubility kinetic [8]	% Gli1 activity (Mus musculus [9])	GI50 (Medulloblastoma cell)	half-life at 1 µM ([5]; liver microsomes)	other results
COC(C)(C)CCC[C@@H](C)[C@H]1CC[C@H]2[C@@H](OC(=O)c3cccc(O)c3)CCC[C@]12C	1600 nM	14%	1000 nM	14%	> 10000 nM	15	0.0027 µg/mL (≈ 0.00648 µM)	0.0023 µg/mL (≈ 0.00552 µM)	0.7%			half-life at 1 µM ([5]; microsomes): 49 min
CC(C)CCC[C@@H](C)[C@H]1CC[C@H]2[C@@H](OC(=O)c3cccc(O)c3)CCC[C@]12C						< 3	0.16 µg/mL (≈ 0.414 µM)	0.67 µg/mL (≈ 1.73 µM)		> 10000 nM	> 231 min	
CC(C)CCC[C@@H](C)[C@H]1CC[C@H]2[C@H](Nc3ccc(O)cc3)CCC[C@]12C						< 3	0.00075 µg/mL (≈ 0.0021 µM)	0.00026 µg/mL (≈ 0.000727 µM)		2100 nM	> 231 min	
COC(C)(C)CCC[C@@H](C)[C@H]1CC[C@H]2[C@@H](Nc3cccc(O)c3)CCC[C@]12C	2300 nM	89%	600 nM	11000%	700 nM	< 3	0.017 µg/mL (≈ 0.0439 µM)	0.014 µg/mL (≈ 0.0361 µM)	3.3%		> 231 min	
CC(C)CCC[C@@H](C)[C@H]1CC[C@H]2[C@@H](Nc3ccccc3)CCC[C@]12C		1.2%							98%			
CC(C)CCC[C@@H](C)[C@H]1CC[C@H]2[C@H](CNc3cccc(O)c3)CCC[C@]12C	3800 nM	13%	1200 nM						13%			Activity [10]: 7.8%
CC(C)CCC[C@@H](C)[C@H]1CC[C@H]2[C@@H](NCc3ccc(O)cc3)CCC[C@]12C	3100 nM	24%	300 nM	1.1%					4.6%			
COc1ccc(N[C@H]2CCC[C@]3(C)[C@@H]([C@H](C)CCCC(C)C)CC[C@@H]23)cc1		2.4%							73%			
COc1cccc(N[C@H]2CCC[C@]3(C)[C@@H]([C@H](C)CCCC(C)C)CC[C@@H]23)c1		1.9%							110%			
C[C@H](CCCC(C)(C)O)[C@H]1CC[C@H]2[C@@H](OC(=O)c3cccc(O)c3)CCC[C@]12C	1600 nM	27000%	400 nM	> 30000%	400 nM	15	0.048 µg/mL (≈ 0.119 µM)	0.031 µg/mL (≈ 0.077 µM)	2.9%	> 10000 nM	47 min	
C=C1CC[C@H](O)C/C1=C/C=C1\CCC[C@]2(C)[C@@H]([C@H](C)CCCC(C)C)CC[C@@H]12 [CHOLECALCIFEROL]					900 nM					5800 nM		inhibition (Mus musculus [11]): inactive; inhibition (Mus musculus [12]): inactive; Activity (Mus musculus [13]): 5.5%; Activity (Mus musculus [14]): 2.9%; IC50 [15]: > 10000 nM; IC50 [16]: 4500 nM
C[C@H](CCCC(C)(C)O)[C@H]1CC[C@H]2[C@@H](Nc3ccc(O)cc3)CCC[C@]12C	890 to 900 nM	15000%	200 nM	> 30000%	600 nM		2.4 µg/mL (≈ 6.42 µM)	0.0042 µg/mL (≈ 0.0112 µM)	11%	2200 nM		inhibition (Mus musculus [11]): inactive; Hedgehog inhibition activity call (active/not active) (Mus musculus [12]): inactive; Activity (Mus musculus [13]): 140%; Activity (Mus musculus [14]): 51%; IC50 [15]: 2900 nM; IC50 [16]: 4900 nM
CC(C)CCC[C@@H](C)[C@H]1CC[C@H]2[C@@H](Nc3ccc4c(c3)OCO4)CCC[C@]12C		6.1%							110%			
C[C@H](CCCC(C)(C)O)[C@H]1CC[C@H]2[C@H](CNc3ccc(O)cc3)CCC[C@]12C	400 nM	6.1%	500 nM	140%	1300 nM				5.6%			
CC(C)CCC[C@@H](C)[C@H]1CC[C@H]2[C@@H](Nc3ccc(O)cc3)CCC[C@]12C	400 nM	45%				12	0.00062 µg/mL (≈ 0.00173 µM)	0.0026 µg/mL (≈ 0.00727 µM)			57 min	inhibition (Mus musculus [11]): inactive; Hedgehog inhibition activity call (active/not active) (Mus musculus [12]): inactive; Activity (Mus musculus [13]): 8.1%; Activity (Mus musculus [14]): 1.2%; IC50 [15]: 3100 nM; IC50 [16]: 3900 nM
COC(C)(C)CCC[C@@H](C)[C@H]1CC[C@H]2[C@H](CNc3cccc(O)c3)CCC[C@]12C	1100 nM	27%	700 nM	2400%	600 nM	16	0.06 µg/mL (≈ 0.149 µM)	0.12 µg/mL (≈ 0.299 µM)	3.7%		43 min	
CC(C)CCC[C@@H](C)[C@H]1CC[C@H]2[C@@H](NC(=O)c3cccc(O)c3)CCC[C@]12C						< 3	0.27 µg/mL (≈ 0.7 µM)	0.68 µg/mL (≈ 1.76 µM)			> 231 min	
C[C@H](CCCC(C)(C)O)[C@H]1CC[C@H]2[C@H](CNc3cccc(O)c3)CCC[C@]12C	1700 nM	34%	1300 nM	8.4%	> 10000 nM				4.1%	1600 nM		
C[C@H](CCCC(C)(C)O)[C@H]1CC[C@H]2[C@@H](Nc3cccc(O)c3)CCC[C@]12C	1300 nM	> 30000%	100 nM	> 30000%	100 nM				5.9%	5300 nM		

— ChEMBL document CHEMBL4382241, “Synthesis and evaluation of third generation vitamin D3 analogues as inhibitors of Hedgehog signaling” (Eur J Med Chem, 2019)
